# Assay outcomes from PubChem.
# Rows were chosen to be rich in hits. Some 1.2% of all compounds tested hit in one or more screens of this group.
# ARNT TACC3 PPI: disrupts binding between human ARNT and TACC3. Q9Y6A5. AlphaScreen His-ARNT PAS-B/GST-TACC3 binding, luminescence; TACC3 fragment carries E629A point mutation. inhibition, % at 9.99 µM. 0.66% of 390,000 active. AID 623870;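 active = mean inhibition of replicates at least 50% and at least half of replicates each reaching 50%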;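 note: 0% = complete ARNT plus TACC3 wells and 100% = ARNT alone without TACC3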
# CAL PDZ FP-1: CAL PDZ (human) peptide binding inhibition; Q9HD26; purified CAL PDZ, TMR-peptide fluorescence polarization, 1 h; inhibition, % at 24.9 µM; 0.92% of 300,000 active; AID 602252;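 active = mean inhibition of at least 30% with at least half of replicates also reaching 30%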;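 note: 0% = DMSO neutral control and 100% = excess unlabeled competitor peptide PRC23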
# CAL PDZ FP-2: inhibitors of human CAL PDZ peptide binding | purified CAL PDZ, TMR-peptide fluorescence polarization, 1 h | inhibition, % at 20 µM | 0.02% of 330,000 active | AID 504414;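 active = highest replicate inhibition of at least 40%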;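 note: plate controls were DMSO neutral control wells for no effect and unlabeled competitor peptide control wells for full effect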
#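 System: tagged CAL PDZ domain. Schedule: 1 h room-temperature incubation prior to read. Signal: fluorescence polarization (mP). Measure: percent inhibition from loss of millipolarization.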
# CaV13 ICDI inh: Primary screen for inhibitors of IQ motif and Ca2+-dependent inactivation inhibitor domain binding in CACNA1D, Förster resonance energy transfer in living cells, …. inhibition, % at 12.3 µM. AID 743397. 0.098% of 340,000 active. HEK cells, CFP/YFP FRET ICDI-IQ, plate reader, 10 min; percent FRET-ratio fall versus neutral wells;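 active = mean replicate inhibition of at least 30% and at least 1% of replicates passing that level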;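 note: 0% = median of the neutral control wells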
# An asterisk follows results filed as active; . = not tested or not shown; + = active, no number.
SMILES,ARNT TACC3 PPI,CAL PDZ FP-1,CAL PDZ FP-2,CaV13 ICDI inh
COc1ccc(CN(C)C[C@H]2OCCCC[C@H](C)Oc3ccc(NC(=O)c4ccccc4)cc3C(=O)N([C@H](C)CO)C[C@@H]2C)cc1,-1,.,.,.
O=C(Cc1ccccc1)N1C[C@@H]2[C@H](c3ccccc31)[C@@H](CO)N2C(=O)C1CCCCC1,4,.,.,.
O=C1NC(=O)C(CSc2ccccc2)(c2ccccc2)N1 (stereo not drawn),-5,42*,0,-6
O=C(NCCc1cccc(F)c1)C1CCC(=O)N(C2CCCCCC2)C1 (stereo not drawn),1,.,-1,-14
O=C(CSc1n[nH]c(-c2ccccn2)n1)Nc1ccccc1F,54*,-2,-2,-3
CC(C)(C)C(=O)NC(=S)Nc1ccc(S(=O)(=O)Nc2nccs2)cc1,-10,4,0,4
COCCn1c(SCC(=O)NCc2ccc3c(c2)OCO3)nnc1-c1c[nH]c2ccccc12,-2,64*,-1,8
COCc1cn(CC[C@H]2CC[C@H](NC(=O)c3ccncc3)[C@@H](CO)O2)nn1,-15,.,.,.
O=C(C[C@@H]1CC[C@H]2[C@@H](COC[C@@H](O)CN2Cc2cccc(F)c2)O1)NCCc1ccncc1,-5,.,.,.
CC1=NC(C)(C)Cc2cc(C)c(C)cc21,-1,54*,0,-2
FC(F)(F)c1ccccc1NC(=S)N1CCN(c2ccccn2)CC1,3,.,0,-3
O=[N+]([O-])c1cc(/C=N/N/C(=N/c2ccccn2)c2ccccn2)ccc1O,66*,4,-1,-7
CCNC(=O)[C@@H]1[C@@H](CO)[C@@H]2Cn3c(ccc(-c4ccccc4)c3=O)[C@@H]2N1Cc1ccccn1,43*,.,.,.
CC(C)c1cc(O)c(-c2ccccc2)c(=O)n1-c1ccc(Cl)cc1,0,-6,0,-22
Cc1cccc(S(=O)(=O)N2CC[C@@H]3[C@H](CO)N(C)c4ccc(C#Cc5ccc(F)cc5)cc4[C@@H]32)c1,48*,.,.,.
O=C(C[C@H]1CC[C@H](NC(=O)c2ccccc2)[C@@H](CO)O1)Nc1ccc(-c2ccccc2)cc1,-12,.,.,.
Nc1nnc(SCC(=O)c2ccc([N+](=O)[O-])cc2)s1,8,35*,17,-2
COc1ccc(OC)c(N(C(=O)c2snc(C(N)=O)c2N)C(C(=O)NCc2ccccc2)c2ccc(O)cc2)c1 (stereo not drawn),22,-5,-1,0
CC1CCCN(C(=O)CCCNC(=O)c2ccc(Cl)cc2)C1 (stereo not drawn),0,.,-1,-5
CN1c2ccc(-c3ccc(F)cc3)cc2[C@H]2[C@H](CCN2C(=O)c2cccnc2)[C@@H]1CO,0,.,.,.
NCC1CC2c3ccccc3C1c1ccccc12 (stereo not drawn),3,92*,.,-7
Cc1cc(C)cc(NC(=O)Nc2ccc3c(c2)C(=O)N(C)[C@@H]2CC[C@H](CC(=O)O)O[C@@H]2CO3)c1,0,.,.,.
CCOC(=O)C1CCCN(C(=O)c2ccc3c(=O)n(Cc4ccccc4OC)c(=S)[nH]c3c2)C1 (stereo not drawn),5,32*,-1,-7
COCc1cc(C)nc(Nc2ccccc2C)c1C#N,1,-3,-2,-9
O=C(Nc1cccc(C(F)(F)F)c1)Oc1ccc(Cl)c2cccnc12,-8,35*,-1,-4
SMILES,ARNT TACC3 PPI,CAL PDZ FP-1,CAL PDZ FP-2,CaV13 ICDI inh
Cc1ccccc1NC(=O)CSc1nnc(-c2ccco2)c(-c2ccco2)n1,4,-1,0,.
COCc1cn(CC[C@H]2CC[C@@H](NC(=O)c3ccncc3)[C@H](CO)O2)nn1,-47,.,.,.
CC(C)NC(=O)Nc1ccc2c(c1)CC(=O)N([C@@H](C)CO)C[C@@H](C)[C@@H](CN(C)Cc1ccc(Oc3ccccc3)cc1)O2,+,.,.,.
O=C(Oc1ccc(OC(=O)N2CCOCC2)cc1)c1ccccc1,-10,.,0,-5
CC(C)[C@H](NC(=O)c1ccco1)C(=O)OCC(=O)Nc1cccc(F)c1,-3,69*,-1,7
CC(=O)N(/N=C1\Sc2ccccc2C1=O)c1ccccc1C,59*,-1,0,-3
C[C@@H]1CN([C@@H](C)CO)C(=O)c2cc(NC(=O)CCCN(C)C)ccc2O[C@@H](C)CCCCO[C@@H]1CN(C)S(=O)(=O)c1ccccc1,-6,.,.,.
COc1cccc(/C=N/NC(=O)CNC(=O)c2ccco2)c1O,36*,-4,3,-16
CCOc1ccccc1-c1c2cc(O)c(=O)cc-2oc2cc(O)c(O)cc12,10,42*,126*,.
N#C[C@H]1[C@@H](c2ccccc2)[C@@H](CO)N1S(=O)(=O)c1ccc(-c2ccccc2)cc1,-4,.,.,.
CC(C)c1csc(CN2CCC(N3CCC(C(=O)NCC4CCCO4)CC3)CC2)n1 (stereo not drawn),-3,39*,0,1
COc1ccnc(CSC(N)=Nc2ccccc2C(F)(F)F)c1,26,.,-1,-5
C[C@@H]1CCCCO[C@H](CN(C)Cc2ccc(C(=O)O)cc2)[C@H](C)CN([C@@H](C)CO)C(=O)c2cc(NC(=O)Nc3ccccc3)ccc2O1,0,.,.,.
NC(=O)C1CCCN(C(=O)CCCNC(=O)c2ccc(Cl)cc2)C1 (stereo not drawn),.,73*,-1,-2
N#CCSc1nc2cc(C(=O)N3CCC(C(N)=O)CC3)ccc2c2nc3ccccc3n12,47*,-6,-1,.
CN(C)CCN(C(=O)c1ccc(Br)s1)c1nc2cc3c(cc2s1)OCCO3,0,-3,-1,3
C[C@@H]1CN([C@H](C)CO)C(=O)c2cc(NC(=O)Nc3ccc(C(F)(F)F)cc3)ccc2O[C@@H](C)CCCCO[C@@H]1CN(C)S(=O)(=O)c1ccc(Cl)cc1,6,.,.,.
CCN(CC)CCCNC(=O)c1cc(-c2ccc(Cl)cc2)on1,.,.,-3,-9
CC(=O)N(C)C[C@@H]1Oc2ncc(-c3cccnc3)cc2C(=O)N([C@@H](C)CO)C[C@@H]1C,-11,.,.,.
Cc1ccc(-c2n[nH]c(=S)c3ccccc23)cc1S(=O)(=O)NCC1CCCO1 (stereo not drawn),.,39*,-4,-3
Cc1ccc(OCC(=O)N2CCN(C(=O)c3cccs3)CC2)cc1,2,46*,.,.
COCCNC(=O)c1cc2c(=O)n3cccc(C)c3nc2n(Cc2ccncc2)c1=N,-15,0,-1,43*
C[C@@H]1CN([C@@H](C)CO)C(=O)Cc2cc(NS(=O)(=O)c3cn(C)cn3)ccc2O[C@@H]1CN(C)C(=O)NC1CCCCC1,0,.,.,.
C[C@H](CO)N1C[C@H](C)[C@@H](CN(C)C(=O)Nc2ccc(C(F)(F)F)cc2)Oc2ccc(NC(=O)CCCCCC(=O)Nc3ccccc3N)cc2CC1=O,6,.,.,.
COc1ccccc1C(=O)Nc1cccc2nc(C)ccc12,0,82*,8,-5
COc1ccc(S(=O)(=O)N(C)C[C@H]2Oc3ncc(C#CC4(O)CCCC4)cc3C(=O)N([C@H](C)CO)C[C@@H]2C)cc1,39*,.,.,.
N#Cc1ccc(CSCC(=O)NN=C2CCCC2)cc1,-4,-3,-1,-2
